Reference: ChEMBL document CHEMBL4257580, “Tanshinone-IIA-Based Analogues of Imidazole Alkaloid Act as Potent Inhibitors To Block Breast Cancer Invasion and Metastasis in Vivo” (J Med Chem, 2018)
Active and inactive are the calls of the source. The rule behind the calls is not given here.

Legend:
MDA-MB-231 [1] = assay: Induction of apoptosis in human MDA-MB-231 cells assessed as up-regulation cleaved caspase3 expression at 5 to 15 uM after 72 hrs by Western blot analysis; type: functional, cell-based
How it was run: (§1)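 Cells treated with 0, 5, 10 or 15 μM for 72 h. Lysates quantified by BCA, equal protein resolved on 10% tricine SDS-PAGE and transferred to nitrocellulose. Membranes blocked in 5% milk/TBST, then primary antibodies 1:1000 overnight at 4 °C and HRP secondary 1:2000 for 1 h at room temperature. Three independent experiments.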

MDA-MB-231 [2] = assay: Induction of apoptosis in human MDA-MB-231 cells assessed as early apoptotic cells at 15 uM after 72 hrs by annexin-V/propidium iodide double staining based flow cytometry (reference value: 0.02%); type: functional
L02 = assay: Antiproliferative activity against human L02 cells after 72 hrs by MTT assay; type: cell-based; conditions: L02, 72 h
How it was run: (§2)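 A549, HeLa, HepG2 and normal liver L02 cells kept in DMEM with 10% FBS at 37 °C under 5% CO2. Plated at 5×10^3 cells/well for 24 h, then treated with graded concentrations for 72 h. Viability measured by MTT reduction (5 h), formazan dissolved in DMSO and read at 570 nm. Three repeats.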

MDA-MB-231 [3] = assay: Induction of DNA damage in human MDA-MB-231 cells assessed as up-regulation of p53 expression at 2 to 15 uM by Western blot analysis; type: functional, cell-based
MDA-MB-231 [4] = assay: Induction of apoptosis in human MDA-MB-231 cells assessed as up-regulation of PARP expression at 5 to 15 uM after 72 hrs by Western blot analysis; type: functional, cell-based; how it was run: as §1
MDA-MB-231 [5] = assay: Antiinvasive activity against human MDA-MB-231 cells assessed as reduction in number of black holes at 3 uM after 24 hrs by FITC-gelatin based confocal microscopy; type: functional, cell-based
How it was run: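 Coverslips coated with poly-L-lysine, fixed with glutaraldehyde, overlaid with 0.2% FITC-gelatin in PBS/2% sucrose and quenched with sodium borohydride. Cells (2×10^5/well) plated with 0, 3 or 6 μM at 37 °C for 24 h. Gelatin degradation, seen as nonfluorescent dark holes, imaged by laser confocal microscopy; F-actin counterstained with rhodamine-phalloidin.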

MDA-MB-231 [6] = assay: Cell cycle arrest in human MDA-MB-231 cells assessed as accumulation at G1 phase at 15 uM after 72 hrs by propidium iodide staining based flow cytometry (reference value: 49.40%); type: functional
MDA-MB-231 [7] = assay: Induction of DNA damage in human MDA-MB-231 cells assessed as down-regulation of AKT expression at 2 to 15 uM by Western blot analysis; type: functional, cell-based
MDA-MB-231 [8] = assay: Antimetastasis activity in human MDA-MB-231 cells assessed reduction in stress fibers by measuring F-actin protein expression at 5 to 10 uM after 24 hrs by immunofluorescence based assay
MDA-MB-231 [9] = assay: Antimetastasis activity in human MDA-MB-231 cells assessed reduction in number of paxillins at 5 to 10 uM after 24 hrs by immunofluorescence based assay
MDA-MB-231 [10] = assay: Antiangiogenesis activity in human MDA-MB-231 cells xenografted in fil1:EGFP transgenic zebrafish sub-intestinal vessels assessed as inhibition of cell invasion at 5 uM measured every 24 hrs for 96 hrs by fluorescence microscopy; type: functional, cell-based
How it was run: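 Tg(fli1:EGFP) embryos at 48 hpf injected with 10–50 nL of DiI-labelled cells (~10^7 cells/mL in serum-free DMEM) into the perivitelline space near the subintestinal vessels. Ten embryos per well kept in 2 mL aquaculture water with 0 or 5 μM for 96 h. Imaged every 24 h by fluorescence microscopy; tumour area and trunk/tail fluorescence quantified, n=10/group, three experiments.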

MDA-MB-231 [11] = assay: Cell cycle arrest in human MDA-MB-231 cells assessed as downregulation of cyclin A expression at 5 to 15 uM after 72 hrs by Western blot analysis; type: functional, cell-based; how it was run: as §1
A549 = assay: Antiproliferative activity against human A549 cells after 72 hrs by MTT assay; type: functional, cell-based; conditions: A549, 72 h; how it was run: as §2
MDA-MB-231 [12] = assay: Antiproliferative activity against human MDA-MB-231 cells after 72 hrs by MTT assay; type: functional, cell-based
How it was run: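 MDA-MB-231 cells grown in DMEM with 10% FBS and penicillin/streptomycin at 37 °C under 5% CO2. Seeded at 5×10^3 cells/well for 24 h, then exposed to compound across a concentration range for 72 h. MTT (5 mg/mL in PBS) added for 5 h, formazan dissolved in DMSO, absorbance read at 570 nm. Three repeats.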

MDA-MB-231 [13] = assay: Induction of apoptosis in human MDA-MB-231 cells assessed as late apoptotic cells at 5 uM after 72 hrs by annexin-V/propidium iodide double staining based flow cytometry (reference value: 0.12%); type: functional
MDA-MB-231 [14] = assay: Cell cycle arrest in human MDA-MB-231 cells assessed as accumulation at G2 phase at 5 uM after 72 hrs by propidium iodide staining based flow cytometry (reference value: 8%); type: functional
MDA-MB-231 [15] = assay: Induction of apoptosis in human MDA-MB-231 cells assessed as late apoptotic cells at 10 uM after 72 hrs by annexin-V/propidium iodide double staining based flow cytometry (reference value: 0.12%); type: functional
MDA-MB-231 [16] = assay: Cell cycle arrest in human MDA-MB-231 cells assessed as accumulation at S phase at 15 uM after 72 hrs by propidium iodide staining based flow cytometry (reference value: 42.60%); type: functional
Danio rerio = assay: Toxicity in […] 24 hpf fil1:EGFP transgenic zebrafish embryo assessed as inhibition of normal angiogenesis at 2 to 4 uM after 48 hrs by fluorescence microscopy; type: organism-based; conditions: in vivo
How it was run: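 Non-xenografted Tg(fli1:EGFP) embryos dechorionated at 24 hpf and incubated with 0, 2 or 4 μM for 48 h, with PTK787 as positive control. Subintestinal vessel formation imaged at 72 hpf by fluorescence microscopy. n=10/group, three independent experiments.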

For `Cc1coc2c3ccc4c(c3c3[nH]c(-c5ccc(O)cc5)nc3c12)CCCC4(C)C`, the Activity (MDA-MB-231 [1]) was “Active”, the Activity (MDA-MB-231 [2]) was 6.73% and the IC50 (L02) was 49.1 µM. The Activity (MDA-MB-231 [3]) was “Active”, the Activity (MDA-MB-231 [4]) was “Active” and the Activity (MDA-MB-231 [5]) was “Active”. For the same molecule, the Activity (MDA-MB-231 [6]) was 35.37%, the Activity (MDA-MB-231 [7]) was “Active” and the Activity (MDA-MB-231 [8]) was “Active”. For the same molecule, the Activity (MDA-MB-231 [9]) was “Active”, the Activity (MDA-MB-231 [10]) was “Active” and the Activity (MDA-MB-231 [11]) was “Active”. For the same molecule, the IC50 (A549) was 6.9 µM, the Activity (MDA-MB-231 [12]) was “Dose-dependent effect” and the IC50 (MDA-MB-231 [12]; MDA-MB-231, 72 h) was 13.2 µM. It also gave an Activity (MDA-MB-231 [13]) of 0.43%, an Activity (MDA-MB-231 [14]) of 11.21% and an Activity (MDA-MB-231 [15]) of 0.35%. For the same molecule, the Activity (MDA-MB-231 [16]) was 54.51% and the Activity (Danio rerio) was “Non-Toxic”.
